Laboratory results as given in ChEMBL document CHEMBL3393023, “Benzimidazole-containing HCV NS5A inhibitors: effect of 4-substituted pyrrolidines in balancing genotype 1a and 1b potency” (Bioorg Med Chem Lett, 2015).

Assays:
[1] = Volume of distribution at steady state in iv dosed rat; type: ADME, organism-based; settings: in vivo, read-out: Vdss
[2] = Oral bioavailability in rat at 3 mg/kg; type: ADME, organism-based; settings: in vivo
Procedure, shortened: (§1)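 Rats were dosed orally at 3 mg/kg as a solution in 30% aqueous PEG-400.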

[3] = Cytotoxicity against human Huh7ET cells by [3H]-thymidine incorporation assay; type: cell-based; settings: Huh7ET cells (Huh-7)
Procedure, shortened: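 Huh-7 ET cells were exposed to 12 test-compound concentrations, each in duplicate. Viability was read by [3H]-thymidine incorporation and CC50 was derived from the curve. A run was accepted only when the positive-control CC50 fell within 40% of its mean value.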

Hepatitis C virus [4] = assay: Selectivity index, ratio of EC50 for HCV genotype 1a expressing NS5A M28T mutant to EC50 for HCV genotype 1a expressing wild type NS5A; type: functional, Hepacivirus hominis, subtype 1a
Procedure, shortened: (§2)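 Recombinant HCV replicon cell lines carrying the single NS5A substitution were tested, with the matching wild-type replicon as reference. The value is the fold shift of activity against the mutant relative to wild-type activity.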

Hepatitis C virus [5] = assay: Selectivity index, ratio of EC50 for HCV genotype 1a expressing NS5A Q30R mutant to EC50 for HCV genotype 1a expressing wild type NS5A; type: functional, Hepacivirus hominis, subtype 1a; procedure, shortened: as §2
Cytochrome P450 1A2 = molecular target: T1, Cytochrome P450 1A2 (Homo sapiens, UniProt P05177); assay: Inhibition of CYP1A2 (unknown origin); type: ADME
T1 sequence (P05177 whole entry): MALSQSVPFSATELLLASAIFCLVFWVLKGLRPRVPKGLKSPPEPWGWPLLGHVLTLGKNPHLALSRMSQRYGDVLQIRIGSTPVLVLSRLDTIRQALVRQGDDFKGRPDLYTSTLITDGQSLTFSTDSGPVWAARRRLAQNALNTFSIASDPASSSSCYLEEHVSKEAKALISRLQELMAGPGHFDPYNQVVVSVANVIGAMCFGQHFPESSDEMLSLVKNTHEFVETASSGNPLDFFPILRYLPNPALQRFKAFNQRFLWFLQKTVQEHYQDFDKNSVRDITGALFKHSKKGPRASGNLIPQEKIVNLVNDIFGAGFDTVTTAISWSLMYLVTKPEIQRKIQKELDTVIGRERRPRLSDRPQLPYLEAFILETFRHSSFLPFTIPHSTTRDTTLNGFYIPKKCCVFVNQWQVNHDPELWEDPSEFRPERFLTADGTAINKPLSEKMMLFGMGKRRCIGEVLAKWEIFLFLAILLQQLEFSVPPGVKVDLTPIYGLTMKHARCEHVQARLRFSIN

[6] = Clearance in iv dosed rat; type: ADME, organism-based; settings: in vivo
[7] = Permeability from apical to basolateral layer in human Caco2 cells; type: ADME, cell-based; settings: Caco-2, read-out: permeability
[8] = molecular target: T2, Voltage-gated inwardly rectifying potassium channel KCNH2 (Homo sapiens, UniProt Q12809); assay: Inhibition of human ERG channel by QPatch technique
T2 sequence (Q12809 whole entry): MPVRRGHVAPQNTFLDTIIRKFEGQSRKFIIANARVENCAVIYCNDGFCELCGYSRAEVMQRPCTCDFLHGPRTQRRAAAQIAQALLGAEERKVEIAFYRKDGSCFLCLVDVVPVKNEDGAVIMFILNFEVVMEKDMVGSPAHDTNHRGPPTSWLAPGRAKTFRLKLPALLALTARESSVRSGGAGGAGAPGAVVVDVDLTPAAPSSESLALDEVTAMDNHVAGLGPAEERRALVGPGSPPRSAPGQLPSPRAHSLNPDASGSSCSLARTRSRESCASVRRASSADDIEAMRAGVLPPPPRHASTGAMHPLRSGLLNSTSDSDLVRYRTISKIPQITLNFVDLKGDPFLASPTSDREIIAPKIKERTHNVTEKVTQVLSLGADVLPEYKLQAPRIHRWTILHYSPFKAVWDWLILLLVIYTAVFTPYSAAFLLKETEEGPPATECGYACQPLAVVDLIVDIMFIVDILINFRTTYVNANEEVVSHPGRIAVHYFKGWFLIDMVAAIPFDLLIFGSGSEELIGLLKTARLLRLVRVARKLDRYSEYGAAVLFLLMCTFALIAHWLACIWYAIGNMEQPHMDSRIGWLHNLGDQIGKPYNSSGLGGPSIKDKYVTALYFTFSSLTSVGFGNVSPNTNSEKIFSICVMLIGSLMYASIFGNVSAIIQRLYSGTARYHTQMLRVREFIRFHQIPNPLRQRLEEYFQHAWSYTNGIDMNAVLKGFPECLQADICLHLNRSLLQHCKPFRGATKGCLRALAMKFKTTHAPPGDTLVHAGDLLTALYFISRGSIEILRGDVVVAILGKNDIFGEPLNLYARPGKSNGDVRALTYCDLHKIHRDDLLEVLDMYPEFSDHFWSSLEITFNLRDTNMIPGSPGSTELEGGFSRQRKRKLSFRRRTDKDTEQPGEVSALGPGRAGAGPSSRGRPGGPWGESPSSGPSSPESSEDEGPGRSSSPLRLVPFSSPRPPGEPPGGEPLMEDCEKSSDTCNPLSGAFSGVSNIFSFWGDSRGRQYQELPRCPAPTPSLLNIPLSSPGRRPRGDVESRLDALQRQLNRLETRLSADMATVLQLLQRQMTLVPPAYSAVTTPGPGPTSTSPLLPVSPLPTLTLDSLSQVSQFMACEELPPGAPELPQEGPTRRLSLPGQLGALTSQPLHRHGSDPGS

Cytochrome P450 3A4 = Cytochrome P450 3A4 (Homo sapiens, UniProt P08684); assay: Inhibition of CYP3A4 (unknown origin); type: ADME
Cytochrome P450 3A4, sequence (P08684 whole entry): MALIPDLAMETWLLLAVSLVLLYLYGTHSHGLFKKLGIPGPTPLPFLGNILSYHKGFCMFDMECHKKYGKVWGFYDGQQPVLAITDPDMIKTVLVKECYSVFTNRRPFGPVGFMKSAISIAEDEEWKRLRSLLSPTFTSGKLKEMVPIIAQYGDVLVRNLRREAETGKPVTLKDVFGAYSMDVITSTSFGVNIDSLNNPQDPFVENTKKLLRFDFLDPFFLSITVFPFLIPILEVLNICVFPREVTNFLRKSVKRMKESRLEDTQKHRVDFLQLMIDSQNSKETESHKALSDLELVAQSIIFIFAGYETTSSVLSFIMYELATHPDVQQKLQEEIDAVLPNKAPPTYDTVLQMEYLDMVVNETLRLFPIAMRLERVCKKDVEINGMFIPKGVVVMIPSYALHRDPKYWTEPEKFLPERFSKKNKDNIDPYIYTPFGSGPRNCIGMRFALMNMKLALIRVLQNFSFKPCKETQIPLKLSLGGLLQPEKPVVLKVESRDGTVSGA

Hepatitis C virus [9] = assay: Selectivity index, ratio of EC50 for HCV genotype 1b expressing NS5A Y93H mutant to EC50 for HCV genotype 1b expressing wild type NS5A; type: functional, Hepacivirus hominis; procedure, shortened: as §2
[10] = molecular target: T2, Voltage-gated inwardly rectifying potassium channel KCNH2; assay: Inhibition of human ERG channel by planar technique
[11] = Half life in iv dosed rat; type: ADME, organism-based; settings: in vivo
Hepatitis C virus [12] = assay: Antiviral activity against Hepatitis C virus genotype 1b infected in human Huh-5.2 cells assessed as decrease in HCV replicon RNA replication after 4 days by luciferase assay; type: functional, cell-based, Hepacivirus hominis; settings: Huh-5-2, 96 h
Cytochrome P450 2D6 = Cytochrome P450 2D6 (Homo sapiens, UniProt P10635); assay: Inhibition of CYP2D6 (unknown origin); type: ADME
Cytochrome P450 2D6, sequence (P10635 whole entry): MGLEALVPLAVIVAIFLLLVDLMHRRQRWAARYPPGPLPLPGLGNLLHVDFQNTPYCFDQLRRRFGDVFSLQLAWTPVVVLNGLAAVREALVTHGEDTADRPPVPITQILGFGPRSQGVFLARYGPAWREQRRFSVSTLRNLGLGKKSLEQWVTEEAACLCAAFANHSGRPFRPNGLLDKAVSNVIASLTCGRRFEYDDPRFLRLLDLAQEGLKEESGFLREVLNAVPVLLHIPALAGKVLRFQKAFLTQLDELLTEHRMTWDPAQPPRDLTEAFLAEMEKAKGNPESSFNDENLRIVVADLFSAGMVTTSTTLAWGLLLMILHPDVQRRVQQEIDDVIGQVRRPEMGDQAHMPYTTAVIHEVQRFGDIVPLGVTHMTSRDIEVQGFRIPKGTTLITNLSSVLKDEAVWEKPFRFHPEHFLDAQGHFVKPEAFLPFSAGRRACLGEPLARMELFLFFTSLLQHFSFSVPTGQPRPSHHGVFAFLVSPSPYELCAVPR

[13] = Metabolic stability in human hepatocytes assessed as compound remaining at 5 uM after 60 mins; type: ADME, cell-based, Hepatocyte; settings: read-out: Stability
[14] = Half life in rat at 3 mg/kg, po; type: ADME, organism-based; design: dose 3 mg/kg, route oral; settings: in vivo; procedure, shortened: as §1
[15] = Cmax in rat at 3 mg/kg, po; type: ADME, organism-based; design: dose 3 mg/kg, route oral; settings: in vivo; procedure, shortened: as §1
[16] = Protein binding in human plasma; type: ADME, cell-free; settings: read-out: PPB (converted)
[17] = AUC (0 to 8 hrs) in rat at 3 mg/kg, po; type: ADME, organism-based; design: time < 8 hr, dose 3 mg/kg, route oral; settings: plasma; procedure, shortened: as §1
Hepatitis C virus [18] = assay: Antiviral activity against Hepatitis C virus genotype 1a infected in W11.8 cells assessed as decrease in NS5A expression in replicon cell after 4 days by luminescence based ELISA; type: functional, Hepacivirus hominis; settings: subtype 1a, W11.8, 96 h
[19] = Metabolic stability in rat hepatocytes assessed as compound remaining at 5 uM after 60 mins; type: ADME, cell-based, Hepatocyte; settings: read-out: Stability
Hepatitis C virus [20] = assay: Selectivity index, ratio of EC50 for HCV genotype 1a expressing NS5A Y93H mutant to EC50 for HCV genotype 1a expressing wild type NS5A; type: functional, Hepacivirus hominis, subtype 1a; procedure, shortened: as §2
Cytochrome P450 2C19 = Cytochrome P450 2C19 (Homo sapiens, UniProt P33261); assay: Inhibition of CYP2C19 (unknown origin); type: ADME
Cytochrome P450 2C19, sequence (P33261 whole entry): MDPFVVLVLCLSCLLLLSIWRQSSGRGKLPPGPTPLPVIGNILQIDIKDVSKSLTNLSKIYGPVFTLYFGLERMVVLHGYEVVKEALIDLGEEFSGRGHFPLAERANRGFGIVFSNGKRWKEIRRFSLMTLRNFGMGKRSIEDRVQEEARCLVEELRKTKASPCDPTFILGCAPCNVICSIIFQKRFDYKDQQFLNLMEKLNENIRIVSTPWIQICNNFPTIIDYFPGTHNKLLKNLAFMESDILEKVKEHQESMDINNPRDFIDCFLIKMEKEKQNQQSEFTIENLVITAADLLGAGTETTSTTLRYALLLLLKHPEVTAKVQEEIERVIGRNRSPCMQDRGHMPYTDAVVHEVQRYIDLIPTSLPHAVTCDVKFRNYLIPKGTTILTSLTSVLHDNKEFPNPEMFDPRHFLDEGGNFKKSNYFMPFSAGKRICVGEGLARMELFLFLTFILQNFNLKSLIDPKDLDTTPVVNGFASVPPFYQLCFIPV

MDR1 (human) = assay: Efflux ratio of permeability in MDCK cells over-expressing human Mdr1; type: ADME, cell-based, Canis lupus familiaris; settings: dog
Cytochrome P450 2C9 = Cytochrome P450 2C9 (Homo sapiens, UniProt P11712); assay: Inhibition of CYP2C9 (unknown origin); type: ADME
Cytochrome P450 2C9, sequence (P11712 whole entry): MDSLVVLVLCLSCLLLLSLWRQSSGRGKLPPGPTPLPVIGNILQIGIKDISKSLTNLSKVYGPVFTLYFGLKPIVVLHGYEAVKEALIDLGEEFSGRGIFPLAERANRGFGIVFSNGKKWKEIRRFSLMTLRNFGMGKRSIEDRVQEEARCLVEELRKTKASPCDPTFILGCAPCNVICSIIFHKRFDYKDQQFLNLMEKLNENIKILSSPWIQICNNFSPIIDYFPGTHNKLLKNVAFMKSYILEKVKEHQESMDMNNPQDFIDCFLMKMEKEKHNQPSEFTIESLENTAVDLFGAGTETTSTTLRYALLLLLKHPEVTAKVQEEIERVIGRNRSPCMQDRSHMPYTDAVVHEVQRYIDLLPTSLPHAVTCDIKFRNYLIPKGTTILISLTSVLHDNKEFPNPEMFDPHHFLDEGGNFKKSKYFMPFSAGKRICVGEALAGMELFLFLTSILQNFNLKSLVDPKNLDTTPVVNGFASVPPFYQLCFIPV

[21] = Protein binding in rat plasma; type: ADME, cell-free; settings: read-out: PPB (converted)

## COC(=O)N[C@H](C(=O)N1C[C@@H](C)C[C@H]1c1nc(-c2ccc(-c3ccc(-c4ccc5[nH]c([C@@H]6C[C@H](C)CN6C(=O)[C@@H](NC(=O)OC)C(C)C)nc5c4)cc3)cc2)c[nH]1)C(C)C
[1]
  Vd: 1.4 L/kg
[2]
  bioavailability: 26%
[3]
  CC50: > 20 µM
Hepatitis C virus [4]
  Selectivity ratio: 55
Hepatitis C virus [5]
  Selectivity ratio: 42
Cytochrome P450 1A2
  IC50: > 30 µM
[6]
  clearance: 0.54 L/h/kg
[7]
  Papp A→B: 41 nm/s
[8]
  IC50: > 30 µM
Cytochrome P450 3A4
  IC50: > 30 µM
Hepatitis C virus [9]
  Selectivity ratio: 100
[10]
  IC50: > 30 µM
[11]
  half-life: 2 h
Hepatitis C virus [12]
  EC50: 5 pM
Cytochrome P450 2D6
  IC50: > 30 µM
[13]
  remaining at 1 h, 5 µM: > 90%
[14]
  half-life: 3.5 h
[15]
  Cmax: 0.03 ng/mL
[16]
  fraction unbound: 0.014
[17]
  AUC(0-t) at 8 h: 2.08 µg·h/mL
Hepatitis C virus [18]
  EC50: 4 pM
[19]
  remaining at 1 h, 5 µM: > 90%
Hepatitis C virus [20]
  Selectivity ratio: 8000
Cytochrome P450 2C19
  IC50: > 30 µM
MDR1 (human)
  efflux ratio: 1.8
Cytochrome P450 2C9
  IC50: > 30 µM
[21]
  fraction unbound: 0.083
